Here are results for twelve compounds from ChEMBL document CHEMBL4823248, “Pyrazole Agonist of the Apelin Receptor Improves Symptoms of Metabolic Syndrome in Mice” (J Med Chem, 2021).

Series [1] can be described thus: Half life in human pooled liver microsomes at 1 uM incubated up to 120 mins in presence of NADPH by LC-MS analysis. The class given is ADME, Microsome. In general terms: Microsomes from liver hold many membrane-bound enzymes, among them those of drug oxidation.
Series [2] addresses T1, Apelin receptor (Homo sapiens, UniProt P35414).
T1 sequence (P35414 whole entry): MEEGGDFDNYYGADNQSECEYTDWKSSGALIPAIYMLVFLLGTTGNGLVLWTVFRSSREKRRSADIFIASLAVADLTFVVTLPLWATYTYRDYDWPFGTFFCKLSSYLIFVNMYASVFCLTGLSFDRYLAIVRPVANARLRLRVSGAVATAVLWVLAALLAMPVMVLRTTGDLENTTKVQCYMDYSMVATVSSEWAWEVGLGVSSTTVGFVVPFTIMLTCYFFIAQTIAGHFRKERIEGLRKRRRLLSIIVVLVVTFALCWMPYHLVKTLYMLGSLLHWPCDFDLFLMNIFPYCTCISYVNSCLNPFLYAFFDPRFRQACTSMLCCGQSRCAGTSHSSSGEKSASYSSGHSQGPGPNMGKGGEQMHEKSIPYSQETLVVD
Briefly: Agonist activity at human AGTRL1 expressed in CHO-K1 cells assessed as induction of beta-arrestin 2 recruitment incubated for 90 mins by PathHunter assay. The class given is functional, cell-based. (In general: Recruitment of arrestin is a read-out of receptor activation apart from second messengers.)

A short description of series [3]: Intrinsic clearance in human pooled liver microsomes at 1 uM incubated up to 120 mins in presence of NADPH by LC-MS analysis. The series is classed as ADME, Microsome. The conditions noted are these: read-out: CLH.
The target of series [4] is T1, Apelin receptor. Briefly: Agonist activity at human APJ receptor expressed in CHO cells assessed as inhibition of forskolin-induced cAMP accumulation measured after 30 mins by TR-FRET assay. Background: cAMP levels reflect the balance of adenylyl cyclase and phosphodiesterase activity.
Series [5] is described as follows: Protein binding in human plasma at 10 uM measured after 4 hrs by LC-MS/MS analysis. The conditions noted are these: read-out: PPB (converted). The series is classed as ADME, cell-free. The procedure, abridged: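 Human plasma spiked at 10 μM, dialyzed against phosphate/NaCl buffer by rapid equilibrium dialysis for 4 h at 37 °C with shaking at 100 rpm. Samples matrix-matched, protein precipitated with cold acetonitrile/formic acid, and analyzed by LC−MS/MS. Three independent samples.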

For series [6], the target named is Voltage-gated inwardly rectifying potassium channel KCNH2 (Homo sapiens, UniProt Q12809). Nature of the series: Displacement of [3H]astemizole from human ERG at 10 uM measured after 60 mins by scintillation counter method. The settings on record: 1 h. The method, boiled down: (§1)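 Competition binding using 4 μg hERG-expressing membranes with ~3 nM [3H]astemizole for 60 min in pH 7.4 HEPES buffer with 0.1% BSA. Terminated by filtration onto polyethyleneimine-soaked GF/B filters, washed with ice-cold buffer, and counted with scintillant. At least two runs in duplicate.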
Voltage-gated inwardly rectifying potassium channel KCNH2, sequence (Q12809 whole entry): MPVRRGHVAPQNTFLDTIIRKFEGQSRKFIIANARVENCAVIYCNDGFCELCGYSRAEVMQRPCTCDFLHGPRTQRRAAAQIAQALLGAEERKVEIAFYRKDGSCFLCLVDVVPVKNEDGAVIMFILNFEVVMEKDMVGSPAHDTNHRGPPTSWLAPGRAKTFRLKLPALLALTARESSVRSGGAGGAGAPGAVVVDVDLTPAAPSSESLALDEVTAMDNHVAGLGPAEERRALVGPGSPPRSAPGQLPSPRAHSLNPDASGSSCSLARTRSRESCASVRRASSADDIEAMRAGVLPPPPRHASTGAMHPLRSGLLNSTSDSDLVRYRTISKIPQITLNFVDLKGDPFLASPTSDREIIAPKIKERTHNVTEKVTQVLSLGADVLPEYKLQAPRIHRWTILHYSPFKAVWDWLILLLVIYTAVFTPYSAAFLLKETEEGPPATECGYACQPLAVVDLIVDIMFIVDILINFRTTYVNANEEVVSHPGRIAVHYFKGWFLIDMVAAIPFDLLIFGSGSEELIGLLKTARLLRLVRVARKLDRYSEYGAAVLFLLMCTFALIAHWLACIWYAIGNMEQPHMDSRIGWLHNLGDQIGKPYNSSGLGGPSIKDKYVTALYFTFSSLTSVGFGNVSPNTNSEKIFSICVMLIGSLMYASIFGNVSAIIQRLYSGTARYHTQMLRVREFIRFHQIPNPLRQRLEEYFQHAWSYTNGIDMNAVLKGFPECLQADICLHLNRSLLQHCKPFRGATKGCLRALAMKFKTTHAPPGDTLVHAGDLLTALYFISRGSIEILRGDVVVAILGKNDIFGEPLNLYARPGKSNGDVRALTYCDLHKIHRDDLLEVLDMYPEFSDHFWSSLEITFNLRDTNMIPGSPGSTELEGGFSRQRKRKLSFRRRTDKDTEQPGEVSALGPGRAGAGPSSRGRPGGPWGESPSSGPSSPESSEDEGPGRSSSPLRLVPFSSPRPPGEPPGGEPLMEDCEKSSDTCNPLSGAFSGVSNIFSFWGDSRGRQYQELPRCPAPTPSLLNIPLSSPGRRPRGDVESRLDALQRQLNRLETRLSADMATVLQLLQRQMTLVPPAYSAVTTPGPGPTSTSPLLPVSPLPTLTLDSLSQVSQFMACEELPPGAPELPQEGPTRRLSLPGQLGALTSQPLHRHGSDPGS

For series [7], the target named is T2, Apelin receptor (Mus musculus, UniProt Q9WV08).
T2 sequence (Q9WV08 whole entry): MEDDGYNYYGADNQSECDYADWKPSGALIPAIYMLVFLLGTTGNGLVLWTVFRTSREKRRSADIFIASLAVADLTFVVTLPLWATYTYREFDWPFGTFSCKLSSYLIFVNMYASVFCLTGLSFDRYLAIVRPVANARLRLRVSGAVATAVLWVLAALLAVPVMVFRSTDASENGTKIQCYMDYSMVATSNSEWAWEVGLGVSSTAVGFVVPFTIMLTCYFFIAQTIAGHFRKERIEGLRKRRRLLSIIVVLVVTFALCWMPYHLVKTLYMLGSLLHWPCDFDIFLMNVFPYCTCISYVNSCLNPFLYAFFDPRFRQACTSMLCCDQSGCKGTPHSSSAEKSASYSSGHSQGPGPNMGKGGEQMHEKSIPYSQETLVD
Nature of the series: Agonist activity at Galphaq16-fused mouse APJ receptor expressed in CHO cells assessed as stimulation of Ca2+ mobilization incubated for 1 hr by Calcium 5-dye based fluorescence based assay. The class given is cell-based. The method, boiled down:
(§2)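 CHO cells stably co-expressing Gαq16 with mouse APJ or human AGTR1; 20,000 hAGTR1 cells per well, plated 24 h at 37 °C. Loaded 1 h at 37 °C with Calcium 5 dye in HBSS buffer with 20 mM HEPES, 1% BSA, 10 μM probenecid, 1% DMSO final. Stimulated with compounds at various concentrations; fluorescence read on FLIPR Tetra. Duplicate, 2−3 runs.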

Series [8] is described as follows: Half life in CD-1 mouse plasma at 15 mg/kg, ip measured up to 24 hrs by LC-MS/MS analysis. The class given is ADME, organism-based. The procedure, abridged: (§3)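 Male CD-1 mice, about 10 weeks old, acclimated 72 h. Single 15 mg/kg IP dose formulated in modified citrate buffer (pH 6). Animals sacrificed at 0.5, 1, 2, 4, 8 and 24 h to collect plasma and brain samples. Cmax, AUC_all, CL and T1/2 determined.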

The nature of series [9]: Cmax in CD-1 mouse brain at 15 mg/kg, ip measured up to 24 hrs by LC-MS/MS analysis. The series is classed as ADME, organism-based. Further details: route intraperitoneal, dose 15 mg/kg, time <=24; call rule not given here. The method, boiled down: as §3
Series [10] addresses T3, Type-1 angiotensin II receptor (Homo sapiens, UniProt P30556).
T3 sequence (P30556 whole entry): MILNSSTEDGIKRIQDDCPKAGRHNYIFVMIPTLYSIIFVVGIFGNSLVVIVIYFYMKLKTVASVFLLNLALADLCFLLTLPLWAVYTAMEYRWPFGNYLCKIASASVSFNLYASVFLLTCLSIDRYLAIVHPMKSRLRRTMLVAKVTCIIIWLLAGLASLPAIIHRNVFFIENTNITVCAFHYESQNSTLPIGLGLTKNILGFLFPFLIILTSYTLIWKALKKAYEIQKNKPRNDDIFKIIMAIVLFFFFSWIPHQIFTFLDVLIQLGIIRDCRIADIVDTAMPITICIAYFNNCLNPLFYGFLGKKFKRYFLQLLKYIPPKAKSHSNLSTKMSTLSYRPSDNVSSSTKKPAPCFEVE
Nature of the series: Agonist activity at Galphaq16-fused human AGTR1 expressed in CHO cells assessed as stimulation of Ca2+ mobilization incubated for 1 hr by Calcium 5-dye based fluorescence based assay. The class given is functional, cell-based. The procedure, abridged:
as §2

For series [11], the target named is hERG (KCNH2) (Homo sapiens, UniProt Q12809). Nature of the series: Displacement of [3H]astemizole from human ERG at 10 uM measured after 60 mins by scintillation counter method relative to control. The conditions noted are these: probe [3H]astemizole. The procedure, abridged: as §1
hERG (KCNH2), sequence (Q12809 whole entry): as the sequence (Q12809 whole entry) above
Series [12] can be described thus: AUC in CD-1 mouse brain at 15 mg/kg, ip measured up to 24 hrs by LC-MS/MS analysis. The series is classed as ADME, organism-based. Further details: route intraperitoneal, dose 15 mg/kg, time <=24. The method, boiled down: as §3
Series [13] in a line: Cmax in CD-1 mouse plasma at 15 mg/kg, ip measured up to 24 hrs by LC-MS/MS analysis. The class given is ADME, organism-based. Further details: route intraperitoneal, dose 15 mg/kg, time <=24. The method, boiled down: as §3
Series [14] is described as follows: Clearance in CD-1 mouse plasma at 15 mg/kg, ip measured up to 24 hrs by LC-MS/MS analysis. The series is classed as ADME, organism-based. The method, boiled down:
as §3

Series [15] can be described thus: AUC in CD-1 mouse plasma at 15 mg/kg, ip measured up to 24 hrs by LC-MS/MS analysis. The series is classed as ADME, organism-based. Further details: route intraperitoneal, dose 15 mg/kg, time <=24. The method, boiled down: as §3
Series [16] can be described thus: Kinetic solubility of the compound in pH 7.4 PBS buffer measured after 2 hrs by LC-MS/MS analysis. The class given is physicochemical. The settings on record: read-out: Kinetic_solubility. The procedure, abridged:
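20 mM DMSO stock diluted into PBS pH 7.4 to a targeted 400 μM. Agitated 2 h at room temperature, filtered through 1 μm glass fiber, and eluate diluted 400-fold in acetonitrile/water (1:1) for analysis.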

The nature of series [17]: Half life in CD-1 mouse brain at 15 mg/kg, ip measured up to 24 hrs by LC-MS/MS analysis. The class given is ADME, organism-based. The procedure, abridged:
as §3

pEC50: −log10 of the molar value. Bounds are passed on as bounds.

For the compound `COc1cccc(OC)c1-c1cc(C(=O)N[C@@H](CCN2CCCCCC2)CC(=O)NC2CCC2)nn1C1CCCC1.Cl`, the half-life at 1 µM in [1] turned out to be 38 min. Further, the pEC50 is 6.80 in series [2] and 8.10 in [4]. Also, the CLint scaled at 1 µM in [3] was determined as 32.4 mL/min/kg.

On to `COc1cccc(OC)c1-c1cc(C(=O)N[C@@H](CCN2CCCCC2)CC(=O)N(C)C2CCC2)nn1C1CCCC1`, for which the half-life at 1 µM in series [1] was 37 min. In addition, the values for the pEC50 in series [2] and in [4] were 6.49 and 6.98, respectively. Besides, the CLint scaled at 1 µM in series [3] turned out to be 33.3 mL/min/kg.

Consider `CC(C)NCC(O)COc1cccc2ccccc12` (centres undefined) [PROPRANOLOL], for which the fraction unbound at 4 h, 10 µM in series [5] is 0.39.

`COCCN(C)C(=O)C[C@H](CCN1CCCCC1)NC(=O)c1cc(-c2c(OC)cccc2OC)n(C2CCCC2)n1`: the pEC50 is < 5.00 in series [2] and 5.62 in series [4].

Take `COc1cccc(OC)c1-c1cc(C(=O)N[C@@H](CCN2CCOCC2)CC(=O)NC2CCC2)nn1C1CCCC1.Cl`: the half-life at 1 µM in series [1] is 17 min. Moreover, the pEC50 in series [2] is 5.87; in series [4], 6.63. In [3], the CLint scaled at 1 µM amounted to 73.1 mL/min/kg.

For `COc1cccc(OC)c1-c1cc(C(=O)N[C@@H](CCN2CCCCC2)CC(=O)NC2CCC2)nn1C1CCCC1.Cl`, the fraction unbound at 4 h, 10 µM in series [5] was 0.09. In addition, the “inhibition (INH)” value in series [6] is recorded as “Not Active”. Also, the pEC50 in series [7] was 7.66; in series [10], < 5.00. Also, in series [1], the half-life at 1 µM came out at 62 min. Moreover, the half-life was 162 min in series [8] and 804 min in series [17]. Moreover, the Cmax worked out at 103 ng/mL in [9] and 1580 ng/mL in [13]. Moreover, the inhibition at 1 h, 10 µM in [11] is < 50%. The CLint scaled at 1 µM in [3] was determined as 20 mL/min/kg. The AUC at 24 h came out at 1080 ng·h/mL in [12] and 3000 ng·h/mL in series [15]. The same compound returned a CL/F in series [14] of 83 mL/min/kg. For the same compound, the solubility kinetic at 2 h in series [16] amounted to 192 µM.

As for `COc1cccc(OC)c1-c1cc(C(=O)N[C@@H](CCN2CCCCC2)Cc2nnc[nH]2)nn1C1CCCC1`, in [1], the half-life at 1 µM amounted to 33 min. In addition, the figures for the pEC50 in [2] and in series [4] were 6.28 and 6.87, respectively. Moreover, the CLint scaled at 1 µM in series [3] was 37.8 mL/min/kg.

For `COc1cccc(OC)c1-c1cc(C(=O)N[C@@H](CCN2C(C)CCCC2C)CC(=O)NC2CCC2)nn1C1CCCC1.Cl` (some centres undefined), the half-life at 1 µM in series [1] stood at 52 min. Besides, the pEC50 in series [2] was 6.34; in series [4] it was 7.48. Also, in [3], the CLint scaled at 1 µM was 23.9 mL/min/kg.

Consider `COc1cccc(OC)c1-c1cc(C(=O)N[C@@H](CCN2CCCCC2)CC(=O)N(C)c2nccs2)nn1C1CCCC1`, for which the half-life at 1 µM in series [1] came out at 37 min. Further, the pEC50 in [2] was 7.85; in [4] it was 8.30. The CLint scaled at 1 µM in series [3] stood at 33.4 mL/min/kg.

Take `COc1cccc(OC)c1-c1cc(C(=O)N[C@@H](CCN2CCCCC2)CC(=O)NC2CC(F)(F)C2)nn1C1CCCC1`: the half-life at 1 µM in series [1] is 38 min. For the same compound, the CLint scaled at 1 µM in series [3] worked out at 32.4 mL/min/kg.

As for `COc1cccc(OC)c1-c1cc(C(=O)N[C@@H](CCN2CCCCC2)CC(=O)Nc2nccs2)nn1C1CCCC1`, in [1], the half-life at 1 µM came to 27 min. Besides, in series [3], the CLint scaled at 1 µM stood at 46.7 mL/min/kg. For the same compound, the pEC50 in series [4] is 9.00.

Turning to `COc1cccc(OC)c1-c1cc(C(=O)N[C@@H](CCN2CCCCC2)CC(=O)Nc2nnn[nH]2)nn1C1CCCC1`, the half-life at 1 µM in series [1] was found to be 24.2 min. Further, the CLint scaled at 1 µM in series [3] turned out to be 25.8 mL/min/kg.

For orientation: half-life means the time in which the quantity being followed falls by half. The term pEC50 denotes the EC50 on a negative log10 scale, so that one unit is a factor of ten. For orientation: Cmax means the maximum level reached in the sampled fluid or tissue. By inhibition is commonly meant how much of the control response was suppressed. Read a high inhibition as strong suppression. Usually AUC stands for the area under the concentration-time curve, a measure of exposure. Low readings indicate low exposure, high ones high exposure. The CL/F is clearance divided by bioavailability, as obtained after extravascular dosing.
